Data from ChEMBL document CHEMBL4765452, “Discovery of (E)-N-(4-methyl-5-(3-(2-(pyridin-2-yl)vinyl)-1H-indazol-6-yl)thiazol-2-yl)-2-(4-methylpiperazin-1-yl)acetamide (IHMT-TRK-284) as a novel orally available type II TRK kinase inhibitor capable of overcoming multiple resistant mutants” (Eur J Med Chem, 2020).
The source made the active and inactive calls. The calls are words filed in the database; no cut-off is given here.

Experiments:
[1] = Antiproliferative activity in mouse BAF3 cells assessed as growth inhibition after 72 hrs by CCK8 assay; assay type: cell-based
In short: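 TEL- or LMNA-fusion isogenic BaF3 lines grown in RPMI 1640 with 10% FBS and 1% penicillin/streptomycin at 37 °C, 5% CO₂; suspension cells collected by spinning at 800 rpm for 4 min before use; growth inhibition scored as GI₅₀.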

[2] = target: T1, BDNF/NT-3 growth factors receptor (Homo sapiens, UniProt Q16620); test: Inhibition of TEL fused TRKB (unknown origin) transfected in mouse BAF3 cells assessed as growth inhibition after 72 hrs by CCK8 assay; assay type: cell-based
In short: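 TEL-fusion isogenic BaF3 lines were built in-house and grown in RPMI 1640 with 10% FBS and 1% penicillin/streptomycin at 37 °C under 5% CO2. Cells were spun down before use.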
Target sequence in this assay (Q16620 32-822 limits assumed): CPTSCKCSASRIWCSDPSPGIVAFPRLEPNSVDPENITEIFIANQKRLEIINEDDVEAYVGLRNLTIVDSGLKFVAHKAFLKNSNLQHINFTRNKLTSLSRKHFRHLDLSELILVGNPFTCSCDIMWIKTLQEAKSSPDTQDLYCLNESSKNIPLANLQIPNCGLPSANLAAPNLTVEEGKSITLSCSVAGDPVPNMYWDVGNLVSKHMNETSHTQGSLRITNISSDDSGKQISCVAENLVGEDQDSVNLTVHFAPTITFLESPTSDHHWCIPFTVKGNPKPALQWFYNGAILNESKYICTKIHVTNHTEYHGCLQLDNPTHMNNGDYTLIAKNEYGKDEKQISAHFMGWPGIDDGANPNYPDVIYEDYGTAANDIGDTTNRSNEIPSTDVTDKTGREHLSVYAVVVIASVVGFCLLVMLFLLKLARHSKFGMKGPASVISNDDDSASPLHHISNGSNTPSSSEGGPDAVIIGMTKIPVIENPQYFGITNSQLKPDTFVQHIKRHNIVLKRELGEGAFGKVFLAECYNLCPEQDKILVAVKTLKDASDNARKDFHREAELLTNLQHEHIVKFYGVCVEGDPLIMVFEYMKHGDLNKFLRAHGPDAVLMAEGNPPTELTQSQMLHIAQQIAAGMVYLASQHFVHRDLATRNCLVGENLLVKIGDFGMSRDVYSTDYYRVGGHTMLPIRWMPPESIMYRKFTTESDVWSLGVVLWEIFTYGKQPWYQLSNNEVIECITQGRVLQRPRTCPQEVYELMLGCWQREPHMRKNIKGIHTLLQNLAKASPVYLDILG

[3] = target: T2, High affinity nerve growth factor receptor (Homo sapiens, UniProt P04629); test: Inhibition of LMNA fused TRKA (unknown origin) transfected in mouse BAF3 cells assessed as growth inhibition after 72 hrs by CCK8 assay; assay type: cell-based
Target sequence in this assay (P04629 33-796 limits assumed): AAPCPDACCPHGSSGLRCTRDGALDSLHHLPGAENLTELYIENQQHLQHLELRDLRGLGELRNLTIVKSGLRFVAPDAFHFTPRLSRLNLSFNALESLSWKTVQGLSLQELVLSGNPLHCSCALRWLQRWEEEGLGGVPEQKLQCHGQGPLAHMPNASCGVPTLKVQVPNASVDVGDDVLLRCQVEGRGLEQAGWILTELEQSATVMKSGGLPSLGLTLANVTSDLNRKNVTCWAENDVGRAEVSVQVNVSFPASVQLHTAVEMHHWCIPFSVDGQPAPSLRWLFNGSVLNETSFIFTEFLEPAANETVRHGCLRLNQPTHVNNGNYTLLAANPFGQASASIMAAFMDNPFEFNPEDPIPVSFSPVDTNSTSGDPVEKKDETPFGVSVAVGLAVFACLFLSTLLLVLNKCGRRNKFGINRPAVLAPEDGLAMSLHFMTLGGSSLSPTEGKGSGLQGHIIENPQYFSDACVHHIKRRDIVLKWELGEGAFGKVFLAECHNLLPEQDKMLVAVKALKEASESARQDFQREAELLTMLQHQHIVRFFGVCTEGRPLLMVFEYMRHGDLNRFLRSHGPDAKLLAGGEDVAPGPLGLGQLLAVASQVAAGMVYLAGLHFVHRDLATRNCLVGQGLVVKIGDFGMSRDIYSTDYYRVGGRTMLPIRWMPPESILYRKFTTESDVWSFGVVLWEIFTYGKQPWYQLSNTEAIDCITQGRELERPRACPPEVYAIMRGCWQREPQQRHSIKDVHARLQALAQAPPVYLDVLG

[4] = system: High affinity nerve growth factor receptor (Homo sapiens), P04629 [G595R]; test: Inhibition of LMNA fused TRKA G595R mutant (unknown origin) transfected in mouse BAF3 cells assessed as growth inhibition after 72 hrs by CCK8 assay; assay type: cell-based
Sequence of High affinity nerve growth factor receptor (Homo sapiens), P04629 [G595R] (P04629 whole entry G595R, looked up, the tested form may be a part): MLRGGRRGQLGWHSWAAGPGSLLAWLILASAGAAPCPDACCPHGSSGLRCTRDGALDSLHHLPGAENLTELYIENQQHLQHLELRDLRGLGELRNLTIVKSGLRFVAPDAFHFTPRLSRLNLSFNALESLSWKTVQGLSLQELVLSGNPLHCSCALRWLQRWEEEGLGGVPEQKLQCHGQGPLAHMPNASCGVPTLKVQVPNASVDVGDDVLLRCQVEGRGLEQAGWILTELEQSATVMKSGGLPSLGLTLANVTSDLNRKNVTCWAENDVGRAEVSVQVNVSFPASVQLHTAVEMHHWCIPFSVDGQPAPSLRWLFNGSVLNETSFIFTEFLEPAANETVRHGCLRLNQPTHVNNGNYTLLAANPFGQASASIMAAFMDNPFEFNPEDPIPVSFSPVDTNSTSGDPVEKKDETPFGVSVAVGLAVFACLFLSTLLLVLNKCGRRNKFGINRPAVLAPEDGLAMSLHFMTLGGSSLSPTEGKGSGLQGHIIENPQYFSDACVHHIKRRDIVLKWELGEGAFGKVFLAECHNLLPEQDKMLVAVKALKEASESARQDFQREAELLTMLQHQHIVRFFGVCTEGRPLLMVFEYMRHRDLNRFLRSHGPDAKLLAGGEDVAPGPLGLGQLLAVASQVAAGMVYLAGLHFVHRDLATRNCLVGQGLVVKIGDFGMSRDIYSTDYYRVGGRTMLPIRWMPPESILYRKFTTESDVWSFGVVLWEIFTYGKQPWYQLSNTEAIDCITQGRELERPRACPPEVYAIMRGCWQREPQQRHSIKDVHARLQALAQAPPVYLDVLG

[5] = target: T1, BDNF/NT-3 growth factors receptor; test: Inhibition of human TRKB by Z-LYTE or ADP-Glo assay
In short: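 Purified kinase proteins tested biochemically in Z'LYTE or ADP-Glo format.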
Target sequence in this assay (Q16620 whole entry, the tested form may be a part): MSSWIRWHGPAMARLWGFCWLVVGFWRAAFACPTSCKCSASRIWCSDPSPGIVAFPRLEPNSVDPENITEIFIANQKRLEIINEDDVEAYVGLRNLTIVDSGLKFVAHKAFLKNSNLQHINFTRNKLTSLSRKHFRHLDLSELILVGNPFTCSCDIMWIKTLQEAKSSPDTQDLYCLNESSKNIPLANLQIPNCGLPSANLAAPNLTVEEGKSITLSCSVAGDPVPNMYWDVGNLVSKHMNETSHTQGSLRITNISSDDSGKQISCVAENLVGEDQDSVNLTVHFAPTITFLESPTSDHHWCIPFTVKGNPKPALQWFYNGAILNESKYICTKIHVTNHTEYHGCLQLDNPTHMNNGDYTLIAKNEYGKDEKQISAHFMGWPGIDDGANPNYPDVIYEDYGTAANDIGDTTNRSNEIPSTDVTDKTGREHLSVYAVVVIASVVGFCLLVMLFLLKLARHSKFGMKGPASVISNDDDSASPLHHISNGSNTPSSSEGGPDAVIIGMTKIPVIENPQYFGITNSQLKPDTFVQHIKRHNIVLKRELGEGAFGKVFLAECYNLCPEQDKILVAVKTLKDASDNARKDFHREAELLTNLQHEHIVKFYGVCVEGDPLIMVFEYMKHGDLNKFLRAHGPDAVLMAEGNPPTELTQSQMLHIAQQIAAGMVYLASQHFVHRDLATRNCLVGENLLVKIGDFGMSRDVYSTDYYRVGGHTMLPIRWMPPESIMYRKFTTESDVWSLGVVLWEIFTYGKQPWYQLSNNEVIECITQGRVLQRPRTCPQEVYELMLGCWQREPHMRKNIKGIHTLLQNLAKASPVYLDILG

[6] = target: T2, High affinity nerve growth factor receptor; test: Inhibition of TRKA in human KM-12-LUC cells assessed as reduction in TRKA phosphorylation at Y490 residue at 0.01 uM after 2 hrs by Western blot analysis; assay type: cell-based; conditions: KM12-Luc
In short: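 KM-12-LUC cells cultured in RPMI 1640 with 10% FBS and 1% penicillin/streptomycin. Serially diluted compound applied for 2 h. Cells collected and lysed, and lysates analysed by western blotting for phospho-TRKA Y490, AKT T308/S473 and ERK1/2 T202/Y204.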
Target sequence in this assay (P04629 33-796 limits assumed): as the sequence (P04629 33-796 limits assumed) above

[7] = target: T2, High affinity nerve growth factor receptor; test: Inhibition of TRKA in human KM-12-LUC cells assessed as reduction in ERK1/2 phosphorylation at T202/Y204 residues after 2 hrs by Western blot analysis; assay type: cell-based, KM12-Luc
In short: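 KM-12-LUC (TPM3-TRKA fused colon cancer cells) grown in RPMI 1640 with 10% FBS and 1% penicillin/streptomycin at 37 °C under 5% CO2. Serially diluted compound added for 2 h. Lysates western blotted for phospho-AKT (T308/S473) and phospho-ERK1/2 (T202/Y204).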
Target sequence in this assay (P04629 whole entry, the tested form may be a part): as the sequence (P04629 whole entry G595R, looked up, the tested form may be a part) above, with R595G counted along it

[8] = AUC (0 to t) in mouse at 1 mg/kg, iv; assay type: ADME, organism-based; parameters: dose 1 mg/kg; conditions: in vivo
In short: (§1)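 Intravenous and oral arms were run in parallel in each species (mice, Sprague Dawley rats, beagle dogs). Exposure is reported as AUC0-t in ng/mL·h.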

[9] = AUC (0 to t) in mouse at 10 mg/kg, po; assay type: ADME, organism-based; parameters: dose 10 mg/kg; conditions: in vivo; in short: as §1
[10] = Half life in mouse at 10 mg/kg, po; assay type: ADME, organism-based; conditions: in vivo
[11] = Apparent clearance in mouse at 10 mg/kg, po; assay type: ADME, organism-based; conditions: in vivo, read-out: CLz/F (converted)
[12] = Apparent volume of distribution in Sprague-Dawley rat at 10 mg/kg, po; assay type: ADME, organism-based; conditions: in vivo
[13] = Apparent clearance in Sprague-Dawley rat at 1 mg/kg, iv; assay type: ADME, organism-based; conditions: in vivo
[14] = Apparent clearance in Sprague-Dawley rat at 10 mg/kg, po; assay type: ADME, organism-based; conditions: in vivo, read-out: CLz/F (converted)
[15] = Oral bioavailability in Sprague-Dawley rat at 10 mg/kg; assay type: ADME, organism-based; conditions: in vivo
In short: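 Single-dose PK in mice, Sprague Dawley rats and beagle dogs, given i.v. (1 mg/kg) or p.o. (10 mg/kg mice and rats; 5 mg/kg dogs). AUC0-t, T1/2, Tmax and oral bioavailability (F) derived from plasma profiles.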

[16] = Cmax in Beagle dog at 1 mg/kg, iv; assay type: ADME, organism-based, Canis lupus familiaris; parameters: route intravenous, dose 1 mg/kg; conditions: in vivo
BaF3 [17] = test: Antitumor activity against mouse BAF3 cells harboring TEL fused TRKB allografted in nude mouse assessed as tumor growth inhibition at 80 mg/kg, po administered once daily for 10 days relative to control; assay type: functional; conditions: 240 h, time 10 day, read-out: TGI
In short: (§2)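 Nu/nu mice given 1 million BaF3 cells (TEL-TRKA, TEL-TRKB, TEL-TRKC, LMNA-TRKA-F589L or LMNA-TRKA-G667S) in DMEM, 1:1 with matrigel, injected subcutaneously into the right flank; oral gavage began at 200–400 mm³, 5 mice per group, compound in 0.5% methylcellulose/0.4% Tween 80 in ddH₂O, 10 days; tumor volume [(W²×L)/2] and body weight recorded daily; TGI versus vehicle.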

[18] = Antitumor activity against human […] cells xenografted in nude mouse assessed as tumor growth inhibition at 40 mg/kg, po administered once daily for 10 days relative to control; assay type: functional; conditions: KM12-Luc, 240 h, time 10 day, read-out: TGI
In short: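 Nu/nu mice given 5 million KM-12-LUC cells in DMEM, 1:1 with matrigel, injected subcutaneously into the right flank; oral gavage started at tumor size 150–200 mm³, 5 mice per group, compound in 0.5% methylcellulose/0.4% Tween 80 in ddH₂O; body weight and tumor volume [(W²×L)/2] measured daily; TGI versus vehicle.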

BaF3 [19] = test: Antitumor activity against mouse BAF3 cells harboring LMNA fused TRKA-F589L mutant allografted in nude mouse assessed as tumor growth inhibition at 80 mg/kg, po administered once daily for 10 days relative to control; assay type: functional; conditions: 240 h, time 10 day, read-out: TGI; in short: as §2
BaF3 [20] = test: Antitumor activity against mouse BAF3 cells harboring LMNA fused TRKA-F589L mutant allografted in nude mouse assessed as tumor growth inhibition at 40 mg/kg, po administered once daily for 10 days relative to control; assay type: functional; conditions: 240 h, time 10 day, read-out: TGI; in short: as §2
BaF3 [21] = test: Antitumor activity against mouse BAF3 cells harboring TEL fused TRKC allografted in nude mouse assessed as tumor growth inhibition at 40 mg/kg, po administered once daily for 10 days relative to control; assay type: functional; conditions: 240 h, time 10 day, read-out: TGI; in short: as §2
[22] = Toxicity in mouse xenografted with mouse BAF3 cells harboring TEL fused TRKC assessed as effect on body weight at 40 to 80 mg/kg, po administered once daily for 10 days; assay type: organism-based; conditions: in vivo, 240 h, dose 40-80 mg/kg/day, time 10 day
In short: (§3)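 nu/nu mice were given subcutaneous right-flank implants in 1:1 DMEM/matrigel: 1 million BaF3 fusion cells or 5 million KM-12-LUC cells. Oral gavage started at 150–200 mm3 (xenograft) or 200–400 mm3 (allograft). Dosing used 40 or 80 mg/kg in HKI vehicle (0.5% methylcellulose/0.4% Tween 80 in ddH2O), with 5 mice per group. Body weight was recorded daily and behaviour observed.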

[23] = Toxicity in mouse xenografted with mouse BAF3 cells harboring […] TRKA-G667S mutant assessed as effect on body weight at 40 to 80 mg/kg, po administered twice daily for 10 days; assay type: organism-based; conditions: in vivo, 240 h, dose 40-80 mg/kg, time 10 day; in short: as §3
[24] = Toxicity in mouse xenografted with mouse BAF3 cells harboring […] TRKA-F589L mutant assessed as effect on body weight at 40 to 80 mg/kg, po administered once daily for 10 days; assay type: organism-based; conditions: in vivo, 240 h, dose 40-80 mg/kg/day, time 10 day; in short: as §3
[25] = Toxicity in mouse xenografted with mouse BAF3 cells harboring TEL fused TRKB assessed as effect on animals behaviour at 40 to 80 mg/kg, po administered once daily for 10 days; assay type: organism-based; conditions: in vivo, 240 h, dose 40-80 mg/kg/day, time 10 day; in short: as §3

GI50 [2]: 8.2 nM
GI50 [3]: 7 nM
GI50 [4]: 194 nM
IC50 [5]: 0.71 nM
inhibition [6]: Active
EC50 [7]: < 30 nM
AUC(0-t) [8]: 748 ng·h/mL
AUC(0-t) [9]: 1430 ng·h/mL
t1/2 [10]: 3.4 h
CL/F [11]: 108 mL/min/kg
Vz [12]: 37.364 L/kg
CLz/F [13]: 41.35 mL/min/kg
CL/F [14]: 170 mL/min/kg
bioavailability [15]: 26%
Cmax [16]: 284 ng/mL
Compound: Cc1nc(NC(=O)CN2CCN(C)CC2)sc1-c1ccc2c(/C=C/c3ccccn3)n[nH]c2c1
GI50 at 72 h [1]: 1400 nM
inhibition in vivo at 80 mg/kg/day (BaF3 [17]): 92.7%
inhibition in vivo at 40 mg/kg/day [18]: 93.4%
inhibition in vivo at 80 mg/kg/day (BaF3 [19]): 87.7%
inhibition in vivo at 40 mg/kg/day (BaF3 [20]): 80%
inhibition in vivo at 40 mg/kg/day (BaF3 [21]): 40.6%
Activity [22]: Non-Toxic
Activity [23]: Non-Toxic
Activity [24]: Non-Toxic
Activity [25]: Non-Toxic
